Experimental data: ChEMBL document CHEMBL3994644, “Discovery of AAT-008, a novel, potent, and selective prostaglandin EP4 receptor antagonist” (Bioorg Med Chem Lett, 2017)

What was measured:
[1] = molecular target: T1, Prostaglandin E2 receptor EP4 subtype (Homo sapiens, UniProt P35408); experiment: Antagonist activity at human EP4 receptor expressed in HEK293 cells assessed as inhibition of PGE2-induced cAMP level by HTS assay; format: functional, cell-based; details: for Kb: read-out: pA2 (converted)
[2] = Half life in human liver microsomes; format: ADME, microsome
[3] = Solubility of the compound in pH 6.5 PBS; format: physicochemical
[4] = molecular target: T1, Prostaglandin E2 receptor EP4 subtype; experiment: Displacement of [3H]PGE from human EP4 receptor expressed in HEK293 cell membranes
How it was run: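 Membrane binding assay using [3H]PGE2 with membranes from HEK-293 cells expressing human EP4. The value is expressed as Ki.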

[5] = Apparent permeability from apical to basolateral side in human Caco2 cells; format: ADME, cell-based; details: Caco-2
How it was run: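 Caco-2 monolayer permeability (Papp, apical to basolateral) was measured under constant pH, with the apical side at pH 6.5 and the basolateral side at pH 7.4.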

[6] = molecular target: Prostaglandin E2 receptor EP4 subtype (Mus musculus, UniProt P32240); experiment: Antagonist activity at mouse recombinant EP4 receptor assessed as inhibition of PGE2-induced cAMP level by cell based assay; format: functional; details: read-out: pA2 (converted)
How it was run: (§1)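 Functional antagonism was measured as inhibition of PGE2-induced cAMP in cells transfected with rodent EP4 (mouse or rat). The value is expressed as pA2.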

[7] = molecular target: Prostaglandin E receptor 4 (Canis lupus familiaris, UniProt Q9TU16); experiment: Antagonist activity at dog recombinant EP4 receptor
[8] = molecular target: T2, Prostaglandin E2 receptor EP4 subtype (Rattus norvegicus, UniProt P43114); experiment: Antagonist activity at rat recombinant EP4 receptor assessed as inhibition of PGE2-induced cAMP level by cell based assay; format: functional; details: read-out: pA2 (converted); how it was run: as §1
[9] = molecular target: T2, Prostaglandin E2 receptor EP4 subtype; experiment: Antagonist activity at rat recombinant EP4 receptor
Prostacyclin receptor = Prostacyclin receptor (Homo sapiens, UniProt P43119); experiment: Antagonist activity at human IP receptor
Thromboxane A2 receptor = molecular target: T3, Thromboxane A2 receptor (Homo sapiens, UniProt P21731); experiment: Antagonist activity at human platelet TP receptor
T3 sequence (P21731 whole entry): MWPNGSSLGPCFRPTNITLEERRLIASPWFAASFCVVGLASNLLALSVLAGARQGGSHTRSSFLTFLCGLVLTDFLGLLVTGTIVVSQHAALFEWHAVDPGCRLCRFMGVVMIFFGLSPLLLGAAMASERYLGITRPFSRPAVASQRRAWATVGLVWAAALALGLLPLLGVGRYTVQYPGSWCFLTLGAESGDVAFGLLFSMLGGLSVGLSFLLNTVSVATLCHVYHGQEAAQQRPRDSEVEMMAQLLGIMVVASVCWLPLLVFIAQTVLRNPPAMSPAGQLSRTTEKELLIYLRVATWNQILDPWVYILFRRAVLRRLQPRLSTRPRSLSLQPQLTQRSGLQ

[10] = molecular target: T4, Prostaglandin E2 receptor EP1 subtype (Homo sapiens, UniProt P34995); experiment: Antagonist activity at human EP1 receptor
T4 sequence (P34995 whole entry): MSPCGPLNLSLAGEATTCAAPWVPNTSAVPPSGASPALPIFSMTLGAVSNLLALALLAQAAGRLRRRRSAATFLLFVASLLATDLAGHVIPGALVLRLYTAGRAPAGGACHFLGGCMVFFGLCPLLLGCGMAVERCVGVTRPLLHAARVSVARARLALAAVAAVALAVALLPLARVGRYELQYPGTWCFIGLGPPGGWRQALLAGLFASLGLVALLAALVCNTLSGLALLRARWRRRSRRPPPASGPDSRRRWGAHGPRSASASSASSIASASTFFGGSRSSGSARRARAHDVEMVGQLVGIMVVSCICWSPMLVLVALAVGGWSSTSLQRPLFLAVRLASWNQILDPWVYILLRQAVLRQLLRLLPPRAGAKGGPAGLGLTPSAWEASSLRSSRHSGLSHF

[11] = molecular target: Prostaglandin E2 receptor EP2 subtype (Homo sapiens, UniProt P43116); experiment: Antagonist activity at human EP2 receptor
[12] = molecular target: T5, Prostaglandin E2 receptor EP3 subtype (Homo sapiens, UniProt P43115); experiment: Antagonist activity at human EP3 receptor
T5 sequence (P43115 whole entry): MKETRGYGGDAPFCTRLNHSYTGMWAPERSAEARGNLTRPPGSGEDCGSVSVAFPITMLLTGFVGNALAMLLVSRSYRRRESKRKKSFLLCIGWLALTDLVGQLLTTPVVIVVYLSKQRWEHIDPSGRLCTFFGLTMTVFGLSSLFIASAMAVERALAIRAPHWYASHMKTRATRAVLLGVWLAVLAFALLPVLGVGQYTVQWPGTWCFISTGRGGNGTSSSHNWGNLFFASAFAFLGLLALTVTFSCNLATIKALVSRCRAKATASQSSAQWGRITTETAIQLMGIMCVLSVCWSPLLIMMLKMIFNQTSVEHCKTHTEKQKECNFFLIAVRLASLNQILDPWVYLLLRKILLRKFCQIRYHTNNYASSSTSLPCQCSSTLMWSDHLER

Rattus norvegicus [13] = experiment: Analgesic activity in po dosed rat assessed as inhibition of carrageenan-induced mechanical hyperalgesia measured at 1 hr post dose; format: functional; details: read-out: MED
How it was run: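 Rats dosed orally. Mechanical hyperalgesia was induced with carrageenan and assessed 1 h post dose. The value is the minimum effective dose (MED, mg/kg PO).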

[14] = Antagonist activity at human DP receptor
[15] = molecular target: Prostaglandin F2-alpha receptor (Homo sapiens, UniProt P43088); experiment: Antagonist activity at human FP receptor
Rattus norvegicus [16] = experiment: Analgesic activity in po dosed rat model of chronic inflammatory pain assessed as inhibition of CFA-induced weight bearing deficit; format: functional; details: read-out: MED
How it was run: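 Chronic inflammatory pain was modelled in rats with CFA and read out as weight bearing deficit after oral dosing. The value is the minimum effective dose (MED, mg/kg PO).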

Chain of Prostaglandin E2 receptor EP2 subtype (P43116 whole entry): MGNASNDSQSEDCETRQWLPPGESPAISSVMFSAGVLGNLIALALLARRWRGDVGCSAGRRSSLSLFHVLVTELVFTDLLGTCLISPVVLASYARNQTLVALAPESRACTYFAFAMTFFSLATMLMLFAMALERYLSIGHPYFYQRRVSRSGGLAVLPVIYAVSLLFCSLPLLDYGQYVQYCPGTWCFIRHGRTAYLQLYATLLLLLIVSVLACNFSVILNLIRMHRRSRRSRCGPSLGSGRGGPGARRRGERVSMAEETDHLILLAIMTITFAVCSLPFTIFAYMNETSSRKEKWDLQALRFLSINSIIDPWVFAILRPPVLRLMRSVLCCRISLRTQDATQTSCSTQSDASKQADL
T1 sequence (P35408 whole entry): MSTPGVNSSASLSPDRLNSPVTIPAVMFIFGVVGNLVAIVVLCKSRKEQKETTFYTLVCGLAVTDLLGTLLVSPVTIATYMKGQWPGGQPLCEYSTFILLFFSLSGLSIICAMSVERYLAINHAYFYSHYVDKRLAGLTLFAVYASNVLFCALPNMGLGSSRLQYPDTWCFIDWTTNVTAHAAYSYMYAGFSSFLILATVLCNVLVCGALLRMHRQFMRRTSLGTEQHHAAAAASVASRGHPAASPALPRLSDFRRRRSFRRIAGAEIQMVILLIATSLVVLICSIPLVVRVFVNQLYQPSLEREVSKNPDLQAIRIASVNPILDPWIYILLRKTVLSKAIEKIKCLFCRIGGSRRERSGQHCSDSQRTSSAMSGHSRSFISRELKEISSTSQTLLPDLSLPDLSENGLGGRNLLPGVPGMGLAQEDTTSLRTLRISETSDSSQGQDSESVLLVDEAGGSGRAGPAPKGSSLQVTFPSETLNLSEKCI
T2 sequence (P43114 whole entry): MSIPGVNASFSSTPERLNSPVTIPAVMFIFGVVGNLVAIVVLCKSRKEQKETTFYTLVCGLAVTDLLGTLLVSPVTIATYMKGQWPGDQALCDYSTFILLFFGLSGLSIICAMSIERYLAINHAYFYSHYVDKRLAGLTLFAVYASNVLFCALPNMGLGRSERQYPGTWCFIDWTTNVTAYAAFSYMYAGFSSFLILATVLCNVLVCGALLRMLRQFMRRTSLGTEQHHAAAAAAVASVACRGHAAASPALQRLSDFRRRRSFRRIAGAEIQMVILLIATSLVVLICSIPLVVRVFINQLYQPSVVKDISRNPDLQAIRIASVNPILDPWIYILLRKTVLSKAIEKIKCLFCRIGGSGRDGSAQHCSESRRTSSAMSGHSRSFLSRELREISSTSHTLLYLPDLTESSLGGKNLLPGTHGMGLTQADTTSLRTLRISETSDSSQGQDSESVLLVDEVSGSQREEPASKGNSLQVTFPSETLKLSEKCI
Chain of Prostaglandin E2 receptor EP4 subtype (Mus musculus, UniProt P32240) (P32240 whole entry): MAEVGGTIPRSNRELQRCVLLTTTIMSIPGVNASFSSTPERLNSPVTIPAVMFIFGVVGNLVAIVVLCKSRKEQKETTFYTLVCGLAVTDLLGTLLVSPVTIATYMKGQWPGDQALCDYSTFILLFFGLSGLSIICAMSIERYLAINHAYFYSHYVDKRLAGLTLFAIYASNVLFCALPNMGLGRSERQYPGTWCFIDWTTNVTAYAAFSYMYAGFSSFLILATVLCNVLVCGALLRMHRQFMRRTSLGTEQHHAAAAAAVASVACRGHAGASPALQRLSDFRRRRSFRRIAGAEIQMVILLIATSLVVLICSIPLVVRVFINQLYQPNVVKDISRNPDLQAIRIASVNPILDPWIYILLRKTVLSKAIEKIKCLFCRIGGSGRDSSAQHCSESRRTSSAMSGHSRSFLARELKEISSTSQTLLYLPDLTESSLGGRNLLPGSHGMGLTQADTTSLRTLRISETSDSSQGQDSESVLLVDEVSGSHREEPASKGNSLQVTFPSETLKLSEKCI
Chain of Prostaglandin E receptor 4 (Q9TU16 whole entry): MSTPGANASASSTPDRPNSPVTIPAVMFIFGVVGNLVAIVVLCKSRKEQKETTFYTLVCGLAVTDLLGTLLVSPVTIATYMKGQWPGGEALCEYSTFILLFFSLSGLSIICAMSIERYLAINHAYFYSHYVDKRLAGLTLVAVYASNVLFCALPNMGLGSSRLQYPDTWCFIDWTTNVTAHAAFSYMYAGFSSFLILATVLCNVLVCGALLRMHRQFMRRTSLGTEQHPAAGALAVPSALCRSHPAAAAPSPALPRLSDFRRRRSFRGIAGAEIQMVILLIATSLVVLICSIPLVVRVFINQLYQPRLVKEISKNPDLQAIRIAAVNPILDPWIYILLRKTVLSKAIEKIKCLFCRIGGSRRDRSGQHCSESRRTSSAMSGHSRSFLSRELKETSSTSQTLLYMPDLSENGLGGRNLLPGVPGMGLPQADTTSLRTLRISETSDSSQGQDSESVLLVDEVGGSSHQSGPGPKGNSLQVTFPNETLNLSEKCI
Chain of Prostacyclin receptor (P43119 whole entry): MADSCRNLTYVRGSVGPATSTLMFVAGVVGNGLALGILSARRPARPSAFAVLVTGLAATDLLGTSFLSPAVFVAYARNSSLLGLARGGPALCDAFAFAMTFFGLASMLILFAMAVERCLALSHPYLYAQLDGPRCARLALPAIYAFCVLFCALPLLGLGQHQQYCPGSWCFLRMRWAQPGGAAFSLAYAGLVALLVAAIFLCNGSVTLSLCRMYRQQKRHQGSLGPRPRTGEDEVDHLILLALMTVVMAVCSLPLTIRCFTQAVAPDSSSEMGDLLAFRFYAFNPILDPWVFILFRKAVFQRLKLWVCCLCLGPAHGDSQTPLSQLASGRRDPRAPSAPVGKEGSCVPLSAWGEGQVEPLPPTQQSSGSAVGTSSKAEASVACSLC
Chain of Prostaglandin F2-alpha receptor (P43088 whole entry): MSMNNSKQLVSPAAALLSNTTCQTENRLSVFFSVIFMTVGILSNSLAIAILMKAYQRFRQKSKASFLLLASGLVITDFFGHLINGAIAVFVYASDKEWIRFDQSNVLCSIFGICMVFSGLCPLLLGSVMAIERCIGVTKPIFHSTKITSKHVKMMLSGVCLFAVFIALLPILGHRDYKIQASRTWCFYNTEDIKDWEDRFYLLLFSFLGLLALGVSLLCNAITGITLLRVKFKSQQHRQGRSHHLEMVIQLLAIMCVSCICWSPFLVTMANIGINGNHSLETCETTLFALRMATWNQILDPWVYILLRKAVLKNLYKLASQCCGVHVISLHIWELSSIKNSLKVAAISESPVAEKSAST

O=C(O)c1ccc(CNC(=O)c2cccc(OCc3nc4cc(F)ccc4s3)c2)cc1
IC50 [1]: 370 nM
half-life [2]: > 2 h
solubility [3]: > 10 µM

C[C@H](NC(=O)c1cc(Cl)cnc1Oc1cccc(Cl)c1)c1ccc(C(=O)O)cc1
IC50 [1]: 21.8 nM
half-life [2]: > 2 h
IC50 [4]: 5.02 nM

C[C@@H](NC(=O)c1cc(Cl)cnc1Oc1ccc(F)cc1)c1ccc(C(=O)O)cc1
IC50 [1]: 1210 nM
Papp A→B [5]: 25.3 ×10⁻⁶ cm/s

O=C(O)c1ccc(CNC(=O)c2cc(Cl)ccc2Oc2ccc(F)cc2)cc1
IC50 [1]: 101 nM
IC50 [4]: 21.6 nM
Papp A→B [5]: 51.4 ×10⁻⁶ cm/s

CCc1nc2c(C)nc(C)cc2n1-c1ccc(CCNC(=O)NS(=O)(=O)c2ccc(C)cc2)cc1 [GRAPIPRANT]
Kb [6]: 7.76 nM
Ki [7]: 24 nM
Kb [8]: 6.46 nM
Ki [9]: 20 nM
Ki (Prostacyclin receptor): > 5000 nM
Ki (Thromboxane A2 receptor): > 5000 nM
Kb [1]: 4.79 nM
Ki [4]: 13 nM
Ki [10]: > 5000 nM
Ki [11]: > 5000 nM
Ki [12]: > 5000 nM
minimal effective dose (Rattus norvegicus [13]): 30 mg/kg
Ki [14]: 2930 nM
Ki [15]: > 5000 nM
minimal effective dose (Rattus norvegicus [16]): 20 mg/kg

CC(C)(NC(=O)c1cc(F)cnc1Oc1ccc(F)cc1)c1ccc(C(=O)O)cc1
IC50 [4]: 545 nM
Papp A→B [5]: 36.3 ×10⁻⁶ cm/s

COc1cccc(Oc2ncc(Cl)cc2C(=O)N[C@@H](C)c2ccc(C(=O)O)cc2)c1
IC50 [1]: 340 nM

O=C(O)c1ccc(CNC(=O)c2cc(F)cnc2Oc2ccc(F)cc2)cc1
IC50 [1]: 575 nM
half-life [2]: > 2 h
solubility [3]: > 10 µM
IC50 [4]: 104 nM
Ki [4]: 73 nM
Papp A→B [5]: 25.3 ×10⁻⁶ cm/s
IC50 [10]: > 20000 nM
IC50 [11]: > 20000 nM
IC50 [12]: > 20000 nM

C[C@H](NC(=O)c1cc(Cl)ccc1Oc1cccc(Cl)c1)c1ccc(C(=O)O)cc1
IC50 [1]: 41.1 nM

C[C@H](NC(=O)c1cc(Cl)cnc1Oc1cc(F)cc(F)c1)c1ccc(C(=O)O)cc1
IC50 [1]: < 50 nM

C[C@H](NC(=O)c1cc(Cl)cnc1Oc1ccccc1Cl)c1ccc(C(=O)O)cc1
IC50 [1]: 93.5 nM

C[C@H](NC(=O)c1cc(Cl)cnc1Oc1cc(F)ccc1F)c1ccc(C(=O)O)cc1
IC50 [1]: < 50 nM

Cc1ccc(C(=O)NCc2ccc(C(=O)O)cc2)c(Oc2ccc(F)cc2)n1
IC50 [1]: > 5000 nM

C[C@H](NC(=O)c1cc(Cl)cnc1Oc1cccc(F)c1F)c1ccc(C(=O)O)cc1
IC50 [1]: < 50 nM

C[C@H](NC(=O)c1cc(Cl)ccc1Oc1ccc(F)cc1)c1ccc(C(=O)O)cc1
IC50 [1]: 38.2 nM
Kb [1]: 1.78 nM
half-life [2]: > 2 h
IC50 [4]: 6.59 nM
Papp A→B [5]: 32.4 ×10⁻⁶ cm/s
IC50 [10]: > 20000 nM
IC50 [11]: 709 nM
IC50 [12]: > 20000 nM
minimal effective dose (Rattus norvegicus [13]): 10 mg/kg

C[C@H](NC(=O)c1cc(Cl)cnc1Oc1cncc(F)c1)c1ccc(C(=O)O)cc1
IC50 [1]: 175 nM
